Test results reported in BindingDB's records for doi:10.1021/jm990600c (University of California, 2000).
Structures can show the parent of a compound that is named as a salt.

Legend:
[1] = target: T1, Gag-Pol polyprotein [489-587] (Human immunodeficiency virus 1, UniProt P04585); test: Inhibition of 3'-processing (TC) in the presence of Mn2+ in vitro
T1 construct: 489-587
Method in brief: (§1)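 Purified recombinant HIV-1 integrase with DNAs mimicking one viral cDNA end and a target DNA, Mn2+ as the divalent cofactor; compounds titrated in. Terminal cleavage (3'-processing) and strand-transfer products resolved and read by gel assay.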

[2] = target: T1, Gag-Pol polyprotein [489-587]; test: Inhibition of strand -transfer (ST) activity in the presence of Mn2+; method in brief: as §1
[3] = target: T1, Gag-Pol polyprotein [489-587]; test: Tested in vitro against strand -transfer (ST) activity in the presence of Mg2+ as the cationic cofactor
Method in brief: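 Strand transfer by purified recombinant HIV-1 integrase with Mg2+ as cofactor, monitored in a microtiter plate format with viral-end and target DNAs; product detected through a digoxygenin label in the DNA; compounds titrated.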

Structure (SMILES) | IC50 [1] | IC50 [2] | IC50 [3]
CC1(C)CC2(CC(C)(C)c3c(Br)c(OS(=O)(=O)O)c(OS(=O)(=O)O)c(Br)c32)c2c(Br)c(OS(=O)(=O)O)c(OS(=O)(=O)O)c(Br)c21 [3,3,3',3'-tetramethyl-1,1'-spirobi(indan)-4,4',7,7'-tetrabromo-5,5',6,6'-tetrol tetrasulfate] | 1.4 µM | 0.35 µM | 4 µM
CC1(C)CC2(CC(C)(C)c3cc(OS(=O)(=O)O)c(OS(=O)(=O)O)cc32)c2cc(OS(=O)(=O)O)c(OS(=O)(=O)O)cc21 [3,3,3',3'-tetramethyl-1,1'-spirobi(indan)-5,5',6,6'-tetrol tetrasulfate] | 2.8 µM | 2 µM | –
CC1(C)CC2(CC(C)(C)c3cc(N)c(O)cc32)c2cc(O)c(N)cc21 [3,3,3',3'-tetramethyl-1,1'-spirobi(indan)-5,5'-diamino-6,6'-diol Dihydrochloric salt] | – | – | 33 µM
CC1(C)CC2(CC(C)(C)c3ccc(O)c(NC(N)=O)c32)c2cc(O)c(NC(N)=O)cc21 (centres undefined) [3,3,3',3'-tetramethyl-1,1'-spirobi(indan)-6,6'-dihydroxy-5,7'-bisurea] | 420 µM | 350 µM | –
CC1(C)CC2(CC(C)(C)c3ccc(O)cc32)c2cc(O)ccc21 [3,3,3',3'-tetramethyl-1,1'-spirobi[2,3-dihydro-1H-indene]-6,6'-diol] | 275 µM | 231 µM | –
CC1(C)CC2(CC(C)(C)c3cc([N+](=O)[O-])c(O)c([N+](=O)[O-])c32)c2cc(O)c([N+](=O)[O-])cc21 (centres undefined) [3,3,3',3'-tetramethyl-5,5',7'-trinitro-1,1'-spirobi[2,3-dihydro-1H-indene]-6,6'-diol] | 44 µM | 25 µM | 47 µM
CC1(C)CC2(CC(C)(C)c3ccc(O)c([N+](=O)[O-])c32)c2cc(O)c([N+](=O)[O-])cc21 (centres undefined) [3,3,3',3'-tetramethyl-5,7'-dinitro-1,1'-spirobi[2,3-dihydro-1H-indene]-6,6'-diol] | 47 µM | 53 µM | 100 µM
CC1(C)CC2(CC(C)(C)c3c(Br)c(O)c(O)c(Br)c32)c2c(Br)c(O)c(O)c(Br)c21 [4,4',7,7'-tetrabromo-3,3,3',3'-tetramethyl-1,1'-spirobi[2,3-dihydro-1H-indene]-5,5',6,6'-tetraol] | 3.14 µM | 1.78 µM | 15 µM
CC1(C)CC2(CC(C)(C)c3cc(Br)c(O)cc32)c2cc(O)c(Br)cc21 [5,5'-dibromo-3,3,3',3'-tetramethyl-1,1'-spirobi[2,3-dihydro-1H-indene]-6,6'-diol] | 11 µM | 10 µM | –
CC1(C)CC2(CC(C)(C)c3cc(I)c(O)cc32)c2cc(O)c(I)cc21 [5,5'-diiodo-3,3,3',3'-tetramethyl-1,1'-spirobi[2,3-dihydro-1H-indene]-6,6'-diol] | 6.28 µM | 3.12 µM | –
CC1(C)CC2(CC(C)(C)c3cc(C=O)c(O)cc32)c2cc(O)c(C=O)cc21 [6,6'-dihydroxy-3,3,3',3'-tetramethyl-1,1'-spirobi[2,3-dihydro-1H-indene]-5,5'-dicarbaldehyde] | 35 µM | 6 µM | 16 µM
CC1(C)CC2(CC(C)(C)c3cc(S(=O)(=O)O)c(O)cc32)c2cc(O)c(S(=O)(=O)O)cc21 [6,6'-dihydroxy-3,3,3',3'-tetramethyl-1,1'-spirobi[2,3-dihydro-1H-indene]-5,5'-disulfonic acid] | – | – | 69 µM
CC1(C)CC2(CC(C)(C)c3cc(O)c(O)cc32)c2cc(O)c(O)cc21 [HIV-1 Integrase Inhibitor] | 17 µM | 5 µM | –
